Data set [1] concerns Mycobacterium tuberculosis. In words: Antimycobacterial activity against Mycobacterium tuberculosis H37Rv in macrophages. In kind it is functional. A digest of the protocol: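 M. tuberculosis H37Rv replicating inside macrophages; intracellular MIC80 determined, i.e. concentration inhibiting 80% of growth.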
The test system of data set [2] is Mycobacterium tuberculosis. In words: Antimycobacterial activity against Mycobacterium tuberculosis H37Rv in liquid broth culture medium. In kind it is functional. A digest of the protocol: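 M. tuberculosis H37Rv replicating in liquid broth culture medium; MIC80 determined, i.e. concentration inhibiting 80% of growth.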
Data set [3] in a line: Half life in mouse liver microsomes. In kind it is ADME. A digest of the protocol:
(§1)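 Metabolic stability measured by incubation in human or mouse liver microsomal preparations; half-life reported.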
For orientation: Liver microsomes are a subcellular fraction often used to study metabolism.

The nature of data set [4]: Half life in human liver microsomes. In kind it is ADME. A digest of the protocol: as §1

Values after ≈ are worked out from the molar mass of the structure shown.

The record followed here is ChEMBL document CHEMBL3297708, “Lead optimization of a novel series of imidazo[1,2-a]pyridine amides leading to a clinical candidate (Q203) as a multi- and extensively-drug-resistant anti-tuberculosis agent” (J Med Chem, 2014).

Take `CCc1nc2ccc(Cl)cn2c1CC(=O)Nc1ccc(-c2ccccc2)cc1`: the MIC80 in data set [1] and in data set [2] was over 10 µM each time.
Usually half-life stands for the time in which the quantity being followed falls by half. Low readings indicate fast loss, high ones slow loss. With `CCCc1nc2ccccn2c1C(=O)NCc1ccc(-c2ccccc2)cc1`, the values for the half-life in data set [3] and in data set [4] were 8.7 min and 22.4 min, respectively. Further, the values for the MIC80 in data set [1] and in data set [2] were 0.05 µM (≈ 0.0185 µg/mL) and 1.18 µM (≈ 0.436 µg/mL), respectively.
In the case of `CCc1nc2cc(Cl)ccn2c1C(=O)NCc1ccc(N2CCN(C(C)C)CC2)cc1`, the results for the half-life in data set [3] and in data set [4] were 8.9 min and over 120 min, respectively. Besides, the MIC80 in data set [1] came out at 0.14 µM (≈ 0.0616 µg/mL); in data set [2], 3 µM (≈ 1.32 µg/mL).
Turning to `CC(C)c1nc2ccccn2c1C(=O)NCc1ccc(-c2ccccc2)cc1`, the MIC80 in data set [1] and in data set [2] was 3.13 µM (≈ 1.16 µg/mL) each time. The half-life in data set [4] was determined as 31.6 min.
Regarding `Cc1nc2ccccn2c1C(=O)NCc1ccc(-c2ccccc2)cc1`, the MIC80 in data set [1] was 0.02 µM (≈ 0.00683 µg/mL); in data set [2], 0.25 µM (≈ 0.0854 µg/mL).
Consider `CCc1nc2cc(Cl)ccn2c1C(=O)NCc1ccc(-c2ccc(Cl)cc2)cc1`, for which the figures for the half-life in data set [3] and in data set [4] were over 60 min and over 120 min, respectively. For the same compound, the results for the MIC80 in data set [1] and in data set [2] were 0.00101 µM (≈ 0.000429 µg/mL) and 0.0013 µM (≈ 0.000552 µg/mL), respectively.
Regarding `CCc1nc2ccc(Cl)cn2c1CNCc1ccc(-c2ccccc2)cc1`, the MIC80 turned out to be 0.2 µM (≈ 0.0752 µg/mL) in data set [1] and 0.81 µM (≈ 0.304 µg/mL) in data set [2].
For the compound `CCc1nc2cc(Cl)ccn2c1C(=O)NCc1ccc(-c2ccc(C)cc2)cc1`, the half-life was determined as 23.1 min in data set [3] and 25.4 min in data set [4]. Further, the MIC80 in data set [1] is 0.00135 µM (≈ 0.000545 µg/mL); in data set [2], under 0.0005 µM.
For the compound `CCc1nc2ccc(Cl)cn2c1C(=O)N(C)Cc1ccc(-c2ccccc2)cc1`, the MIC80 was 0.97 µM (≈ 0.392 µg/mL) in data set [1] and 8.69 µM (≈ 3.51 µg/mL) in data set [2].
In the case of `CCc1nc2cc(Cl)ccn2c1C(=O)NCc1ccc(N2CCN(C)CC2)cc1`, the results for the half-life in data set [3] and in data set [4] were 12.1 min and 117 min, respectively. Further, the MIC80 in data set [1] worked out at 0.36 µM (≈ 0.148 µg/mL); in data set [2] it was 4.39 µM (≈ 1.81 µg/mL).
For `CCc1nc2ccc(Cl)cn2c1C(=O)NCc1ccc(-c2ccccc2Cl)cc1` the same measures were 13.1 min, 38.9 min, 0.0093 µM (≈ 0.00395 µg/mL) and 0.043 µM (≈ 0.0182 µg/mL).
The matching figures for `CCc1nc2cc(Cl)ccn2c1C(=O)NCc1ccc(N2CCC(Cl)CC2)cc1`: 5.2 min, 11 min, 0.002 µM (≈ 0.000863 µg/mL) and 0.019 µM (≈ 0.0082 µg/mL).
For `CCc1nc2cc(Cl)ccn2c1C(=O)NCc1ccc(-n2cc3c(c2)CCCC3)cc1` the same measures were 62.3 min, 27.3 min, 0.00374 µM (≈ 0.00162 µg/mL) and 0.034 µM (≈ 0.0147 µg/mL).
With `Cc1nc2ccc(Cl)cn2c1C(=O)NCc1ccc(-c2ccccc2)cc1`, the half-life in data set [3] was over 60 min; in data set [4], over 120 min. The figures for the MIC80 in data set [1] and in data set [2] were 0.042 µM (≈ 0.0158 µg/mL) and 0.175 µM (≈ 0.0658 µg/mL), respectively.
`CCc1nc2ccc(Cl)cn2c1C(=O)NCc1ccc(-c2ccccc2)cc1`: the half-life in data set [3] is 19.3 min; in data set [4] it was 22.8 min. For the same compound, the MIC80 in data set [1] stood at 0.00139 µM (≈ 0.000542 µg/mL); in data set [2] it was 0.045 µM (≈ 0.0175 µg/mL).
Turning to `CCc1nc2cc(Cl)ccn2c1C(=O)NCc1ccc(-c2ccc(C(=O)O)cc2)cc1`, the half-life in data set [3] and in data set [4] was over 120 min in each case. The MIC80 in data set [1] came out at 0.217 µM (≈ 0.0942 µg/mL); in data set [2], 0.25 µM (≈ 0.108 µg/mL).
In the case of `CCc1nc2cc(Cl)ccn2c1C(=O)NCc1ccc(N2CCC(C(F)(F)F)CC2)cc1`, the half-life was 5.1 min in data set [3] and 6.5 min in data set [4]. For the same compound, the MIC80 was found to be 0.00047 µM (≈ 0.000219 µg/mL) in data set [1] and 0.0008 µM (≈ 0.000372 µg/mL) in data set [2].
Take `CCc1nc2cc(Cl)ccn2c1C(=O)NCc1ccc(-c2ccncc2)cc1`: the MIC80 in data set [1] worked out at 0.74 µM (≈ 0.289 µg/mL); in data set [2], 2.22 µM (≈ 0.868 µg/mL). In data set [4], the half-life came out at 28.9 min.
For the compound `CCc1nc2ccc(Cl)cn2c1NC(=O)Cc1ccc(-c2ccccc2)cc1`, the MIC80 stood at 0.69 µM (≈ 0.269 µg/mL) in data set [1] and 1.67 µM (≈ 0.651 µg/mL) in data set [2].
For the compound `CCc1nc2cc(Cl)ccn2c1C(=O)NCc1ccc(-c2ccc[nH]2)cc1`, the half-life in data set [3] was 10.8 min; in data set [4], over 120 min. For the same compound, the MIC80 in data set [1] was 0.14 µM (≈ 0.053 µg/mL); in data set [2] it was 2 µM (≈ 0.758 µg/mL).
As to `CCc1nc2ccc(Cl)cn2c1CC(=O)NCc1ccc(-c2ccccc2)cc1`, the MIC80 in data set [1] and in data set [2] was over 10 µM each time.
On to `CCc1nc2ccc(Cl)cn2c1C(=O)Nc1ccc(-c2ccccc2)cc1`, for which the MIC80 in data set [1] and in data set [2] was over 10 µM in each case.
For `CO[C@H]1/C=C/O[C@@]2(C)Oc3c(C)c(O)c4c(O)c(c(/C=N/N5CCN(C)CC5)c(O)c4c3C2=O)NC(=O)/C(C)=C\C=C\[C@H](C)[C@H](O)[C@@H](C)[C@@H](O)[C@@H](C)[C@H](OC(C)=O)[C@@H]1C` [RIFAMPIN], the MIC80 in data set [1] is 0.18 µM (≈ 0.148 µg/mL); in data set [2], 0.0266 µM (≈ 0.0219 µg/mL).
Turning to `CCc1nc2cc(Cl)ccn2c1C(=O)NCc1ccc(N2CC3CCCCC3C2)cc1` (stereo not drawn), the half-life in data set [3] was found to be 6.3 min; in data set [4], 14.9 min. The MIC80 in data set [1] is 0.0094 µM (≈ 0.00411 µg/mL); in data set [2] it was 0.025 µM (≈ 0.0109 µg/mL).
In the case of `CCc1nc2ccccn2c1C(=O)NCc1ccc(-c2ccccc2)cc1`, the figures for the MIC80 in data set [1] and in data set [2] were 0.097 µM (≈ 0.0345 µg/mL) and 0.063 µM (≈ 0.0224 µg/mL), respectively. The half-life in data set [4] stood at 27.1 min.
Regarding `CCc1nc2cc(Cl)ccn2c1C(=O)NCc1ccc(N2CCCCC2)cc1`, the half-life turned out to be 2.3 min in data set [3] and 13.2 min in data set [4]. Also, the results for the MIC80 in data set [1] and in data set [2] were 0.0082 µM (≈ 0.00325 µg/mL) and 0.016 µM (≈ 0.00635 µg/mL), respectively.
As to `CCc1nc2cc(Cl)ccn2c1C(=O)NCc1ccc(N2CCCCCC2)cc1`, the half-life in data set [3] came out at 1.9 min; in data set [4] it was 2.9 min. Also, the figures for the MIC80 in data set [1] and in data set [2] were 0.01 µM (≈ 0.00411 µg/mL) and 0.035 µM (≈ 0.0144 µg/mL), respectively.
The matching figures for `CCc1nc2cc(Cl)ccn2c1C(=O)NCc1ccc(-c2ccc(C(C)(C)C)cc2)cc1`: 50.7 min, 18.5 min, 0.00046 µM (≈ 0.000205 µg/mL) and 0.012 µM (≈ 0.00535 µg/mL).
